From ChEMBL document CHEMBL1123593, “2,4-diamino-6,7-dimethoxyquinazolines. 1. 2-[4-(1,4-benzodioxan-2-ylcarbonyl)piperazin-1-yl] derivatives as alpha 1-adrenoceptor antagonists and antihypertensive agents” (J Med Chem, 1987)
Active and inactive are the calls of the source. No cut-off for these calls is given here.

What was measured:
Rattus norvegicus [1] = assay: Percent reduction in blood pressure in spontaneously hypertensive rats (SHR) at peroral dose of 5 mg/kg was determined after 1 hr; type: functional; conditions: route oral
Procedure, shortened: (§1)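 Single oral gavage dose of 5 mg/kg to groups of six spontaneously hypertensive rats, all with starting systolic pressure above 175 mmHg. Rats were warmed at 33 °C for 20–30 min before readings. Systolic pressure was taken by tail cuff with a variable capacitance transducer, predose and at 1, 2, 4 and 6 h. Percent reduction from predose is given. Saline-dosed controls (n = 10) were run.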

[2] = target: T1, Adrenergic receptor alpha-1 (Rattus norvegicus, UniProt P15823+P23944+P43140); assay: Compound was tested for its binding affinity for alpha-1 adrenergic receptor site by displacement of [3H]prazosin at 0.15 nM concentration
T1 sequence (P15823 whole entry): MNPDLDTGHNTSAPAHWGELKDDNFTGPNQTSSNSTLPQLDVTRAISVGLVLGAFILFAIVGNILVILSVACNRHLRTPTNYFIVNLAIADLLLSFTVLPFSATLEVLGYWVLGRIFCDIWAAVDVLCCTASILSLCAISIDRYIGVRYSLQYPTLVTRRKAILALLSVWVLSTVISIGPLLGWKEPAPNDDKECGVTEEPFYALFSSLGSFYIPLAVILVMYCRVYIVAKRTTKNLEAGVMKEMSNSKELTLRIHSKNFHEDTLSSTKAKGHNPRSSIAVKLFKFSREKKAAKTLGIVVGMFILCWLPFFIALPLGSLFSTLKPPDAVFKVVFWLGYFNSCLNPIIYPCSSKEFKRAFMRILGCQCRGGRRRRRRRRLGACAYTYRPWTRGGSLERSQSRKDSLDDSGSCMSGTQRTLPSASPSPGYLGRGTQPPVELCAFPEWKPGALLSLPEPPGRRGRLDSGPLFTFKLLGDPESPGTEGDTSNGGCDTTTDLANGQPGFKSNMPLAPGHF
T1 sequence (P23944 whole entry): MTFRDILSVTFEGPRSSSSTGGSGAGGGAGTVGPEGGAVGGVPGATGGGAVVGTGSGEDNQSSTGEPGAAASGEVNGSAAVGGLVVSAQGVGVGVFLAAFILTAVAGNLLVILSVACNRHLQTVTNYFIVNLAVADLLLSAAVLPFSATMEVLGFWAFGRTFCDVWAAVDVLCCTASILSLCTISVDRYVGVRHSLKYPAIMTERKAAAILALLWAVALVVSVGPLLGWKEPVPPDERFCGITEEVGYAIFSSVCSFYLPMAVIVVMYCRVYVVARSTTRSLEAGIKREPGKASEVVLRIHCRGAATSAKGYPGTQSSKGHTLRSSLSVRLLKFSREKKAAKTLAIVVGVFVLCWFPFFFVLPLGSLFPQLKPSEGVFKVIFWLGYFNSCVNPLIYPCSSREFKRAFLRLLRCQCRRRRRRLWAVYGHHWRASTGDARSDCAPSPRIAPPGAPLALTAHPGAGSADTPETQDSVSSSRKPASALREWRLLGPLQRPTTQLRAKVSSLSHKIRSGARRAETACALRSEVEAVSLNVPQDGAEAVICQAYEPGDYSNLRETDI
T1 sequence (P43140 whole entry): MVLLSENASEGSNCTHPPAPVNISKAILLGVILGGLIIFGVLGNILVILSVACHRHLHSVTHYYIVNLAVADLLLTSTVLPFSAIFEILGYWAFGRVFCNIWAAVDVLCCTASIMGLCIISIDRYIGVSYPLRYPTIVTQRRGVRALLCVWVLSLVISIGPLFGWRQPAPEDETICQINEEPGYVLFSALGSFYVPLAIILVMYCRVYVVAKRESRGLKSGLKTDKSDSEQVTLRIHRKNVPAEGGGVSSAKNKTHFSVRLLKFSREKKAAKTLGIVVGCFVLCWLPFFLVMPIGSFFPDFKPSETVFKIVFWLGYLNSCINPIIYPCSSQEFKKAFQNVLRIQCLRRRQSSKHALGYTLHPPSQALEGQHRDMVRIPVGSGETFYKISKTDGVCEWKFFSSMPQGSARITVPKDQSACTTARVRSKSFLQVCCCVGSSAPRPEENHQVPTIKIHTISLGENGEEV

Rattus norvegicus [3] = assay: Percent reduction in blood pressure in spontaneously hypertensive rats (SHR) at peroral dose of 5 mg/kg was determined after 6 hr; type: functional; conditions: route oral; procedure, shortened: as §1
[4] = target: T2, Adrenergic receptor alpha-1 (Homo sapiens) (UniProt P35348+P25100+P35368); assay: Antagonist activity against post junctional alpha-1 adrenergic receptor was measured by Kerbs super fused rabbit pulmonary artery preparations labeled with [3H]- norepinephrine.; type: functional; conditions: Oryctolagus cuniculus; target entry is the homologue from another species
Procedure, shortened: (§2)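 Rabbit pulmonary artery superfused in Krebs after [3H]-noradrenaline labelling, with transmural electrical stimulation (3 Hz, 0.05 h). Postjunctional response was read as contraction on an isometric transducer. Percent antagonism was plotted against compound concentration. EC40-post, the concentration giving 40% reduction of contractile response, was read from the graph. Values are averaged from two experiments, six for some.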

[5] = target: T3, Adrenergic receptor alpha-2 (Homo sapiens) (UniProt P08913+P18825+P18089); conditions: Oryctolagus cuniculus; Pulmonary artery
[6] = target: T1, Adrenergic receptor alpha-1; assay: Compound was tested for its binding affinity for alpha-1 adrenoceptor site by displacement of [3H]-prazosin at 0.15 nM concentration
[7] = target: T3, Adrenergic receptor alpha-2 (Homo sapiens); assay: Antagonist activity against prejunctional alpha-2 adrenergic receptor was measured by Kerbs super fused rabbit pulmonary artery preparations labeled with [3H]- norepinephrine; NA means no activity.; type: functional; conditions: Oryctolagus cuniculus; target entry is the homologue from another species
Procedure, shortened: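 [3H]-noradrenaline-labelled rabbit pulmonary artery, Krebs-superfused and stimulated transmurally (3 Hz, 0.05 h). Prejunctional action was read as [3H] overflow by liquid scintillation counting and plotted against compound concentration. EC40-pre, the concentration producing a 40% increase in [3H] overflow, was read from the graph. Values are averaged from two experiments, six for some.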

[8] = target: T2, Adrenergic receptor alpha-1 (Homo sapiens); assay: Antagonist activity against post junctional Alpha-1 adrenergic receptor was measured by Kerbs super fused rabbit pulmonary artery preparations labeled with [3H]- norepinephrine.; type: functional, tissue-based; conditions: Oryctolagus cuniculus, target entry is the homologue from another species; procedure, shortened: as §2
[9] = target: T1, Adrenergic receptor alpha-1; assay: Compound was tested for its binding affinity for alpha-1 adrenergic receptor site by displacement of [3H]prazosin at 0.15 nM concentration; remark: listed apart in the source
[10] = target: T2, Adrenergic receptor alpha-1 (Homo sapiens); assay: Antagonist activity against post junctional alpha-1 adrenergic receptor was measured by Kerbs super fused rabbit pulmonary artery preparations labeled with [3H]- norepinephrine; type: functional, tissue-based; conditions: Oryctolagus cuniculus, target entry is the homologue from another species; procedure, shortened: as §2
[11] = target: T1, Adrenergic receptor alpha-1; assay: Compound was tested for its binding affinity for alpha-1 adrenergic receptor site by displacement of [3H]prazosin at 0.15 nM concentration; remark: listed apart in the source

| Ki [2] | SMILES | Reduction (Rattus norvegicus [1]) | Reduction (Rattus norvegicus [3]) | further results |
| --- | --- | --- | --- | --- |
| 6.4 nM | COc1cc2nc(N3CCN(C(=O)C4COc5cc(C(C)=O)ccc5O4)CC3)nc(N)c2cc1OC (configuration not stated) | 26% | 24% |  |
| 13.3 nM | COc1cc2nc(N3CCN(C(=O)C4COc5cc(Cl)c(Cl)cc5O4)CC3)nc(N)c2cc1OC (configuration not stated) | 6% | 9% |  |
| 3.8 nM | COc1cc2nc(N3CCN(C(=O)C4CCOc5ccccc5O4)CC3)nc(N)c2cc1OC (configuration not stated) | 21% | 16% |  |
| 6.5 nM | COc1cc2nc(N3CCN(C(=O)C4COc5ccc(S(=O)(=O)N(C)C)cc5O4)CC3)nc(N)c2cc1OC (configuration not stated) | 10% | 8% |  |
| 3.7 nM | COc1cc2nc(N3CCN(C(=O)C4COc5cccc(C)c5O4)CC3)nc(N)c2cc1OC (configuration not stated) | 16% | 22% | EC40 [4]: 26 nM; EC40 [5]: inactive |
| 6.5 nM | COc1cc2nc(N3CCN(C(=O)C4COc5ccccc5O4)C(C)C3)nc(N)c2cc1OC (configuration not stated) | 18% | 13% |  |
|  | COc1cc2nc(N3CCN(C(=O)C4COc5ccccc5O4)CC3)nc(N)c2cc1OC (single isomer, unassigned; (-)) |  |  | EC40 [4]: 40 nM |
|  | COc1cc2nc(N3CCN(C(=O)C4Oc5ccccc5OC4C)CC3)nc(N)c2cc1OC (cis isomer) [listing 1 of 2 here] |  |  | EC40 [4]: 27 nM; EC40 [5]: inactive |
|  | COc1cc2nc(N3CCN(C(=O)C4COc5ccccc5O4)CC3)nc(N)c2cc1OC (single isomer, unassigned; (+)) |  |  | EC40 [4]: 7 nM |
|  | COc1ccc2c(c1)OCC(C(=O)N1CCN(c3nc(N)c4cc(OC)c(OC)cc4n3)CC1)O2 (configuration not stated) | 34% | 23% | Ki [6]: 5.6 nM; EC40 [7]: inactive; EC40 [8]: 10 nM |
|  | COc1cc2nc(N3CCN(C(=O)C4(C)COc5ccccc5O4)CC3)nc(N)c2cc1OC (configuration not stated) | 8% | 9% | Ki [9]: 1.5 nM |
|  | COc1cc2nc(N3CCN(C(=O)c4ccco4)CC3)nc(N)c2cc1OC [PRAZOSIN] | 33% | 29% | EC40 [4]: 4.5 nM |
| 3 nM | COc1cc2nc(N3CCN(C(=O)C4COc5ccc(C(C)=O)cc5O4)CC3)nc(N)c2cc1OC (configuration not stated) | 19% | 24% |  |
| 12.6 nM | COc1cc2nc(N3CCN(C(=O)C4COc5cc(Cl)ccc5O4)CC3)nc(N)c2cc1OC (configuration not stated) | 27% | 23% |  |
| 6.7 nM | COc1cc2nc(N3CCN(C(=O)C4COc5cccc(C(C)C)c5O4)CC3)nc(N)c2cc1OC (configuration not stated) | 6% | 3% | EC40 [5]: inactive; EC40 [10]: 130 nM |
| 2.2 nM | COc1cc2nc(N3CCN(C(=O)C4COc5ccccc5O4)CC3)nc(N)c2cc1OC (single isomer, unassigned; (-)) [DOXAZOSIN] |  |  | Reduction (Rattus norvegicus [1]; 5 mg/kg): 12% |
| 0.7 nM | COc1cc2nc(N3CCN(C(=O)C4Oc5ccccc5OC4C)CC3)nc(N)c2cc1OC (cis isomer) [listing 2 of 2 here] |  |  | Reduction (Rattus norvegicus [1]; 5 mg/kg): 23%; Reduction (Rattus norvegicus [3]; 5 mg/kg): 25% |
| 1.6 nM | COc1cc2nc(N3CCCN(C(=O)C4COc5ccccc5O4)CC3)nc(N)c2cc1OC (configuration not stated) | 22% | 12% |  |
| 2.6 nM | COc1cc2nc(N3CCN(C(=O)C4COc5ccccc5O4)CC3)nc(N)c2cc1OC (single isomer, unassigned; (+)) [DOXAZOSIN] |  |  | Reduction (Rattus norvegicus [1]; 5 mg/kg): 27%; Reduction (Rattus norvegicus [3]; 5 mg/kg): 24% |
|  | COc1cc2nc(N3CCN(C(=O)C4COc5cccc(OC)c5O4)CC3)nc(N)c2cc1OC (configuration not stated) | 14% | 13% | Ki [11]: 2.4 nM |
| 1.1 nM | COc1cc2nc(N3CCN(C(=O)C4COc5ccccc5O4)CC3)nc(N)c2cc1OC (stereo in doubt; 1) [DOXAZOSIN] |  |  | Reduction (Rattus norvegicus [1]; 5 mg/kg): 23%; Reduction (Rattus norvegicus [3]; 5 mg/kg): 27% |
| 7.8 nM | COc1cc2nc(N3CCN(C(=O)C4COc5cc(C)c(C)cc5O4)CC3)nc(N)c2cc1OC (configuration not stated) | 14% | 20% |  |
| 2.1 nM | COc1cc2nc(N3CCN(C(=O)C4Oc5ccccc5OC4C)CC3)nc(N)c2cc1OC (trans isomer) [listing 1 of 2 here] |  |  | Reduction (Rattus norvegicus [1]; 5 mg/kg): 21%; Reduction (Rattus norvegicus [3]; 5 mg/kg): 21% |
|  | COc1cc2nc(N3CCN(C(=O)C4COc5ccccc5O4)CC3)nc(N)c2cc1OC (stereo in doubt; 1) |  |  | EC40 [4]: 50 nM |
|  | COc1cc2nc(N3CCN(C(=O)C4Oc5ccccc5OC4C)CC3)nc(N)c2cc1OC (trans isomer) [listing 2 of 2 here] |  |  | EC40 [4]: 13 nM; EC40 [5]: inactive |
